For 11 compounds, Activity results are on record in ChEMBL document CHEMBL3580615, “Isolation and Characterization of Dammarane-Type Saponins from Gynostemma pentaphyllum and Their Inhibitory Effects on IL-6-Induced STAT3 Activation” (J Nat Prod, 2015).

SMILES strings stand for the structures.

A short description of the data set: Cytotoxicity against human Hep3B cells after 48 hrs by MTT assay. In kind it is cell-based. To be noted: hep 3b2, 48 h. In a few lines:
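Hep3B cells plated and grown 24 h in 96-well plates, then switched to serum-free medium. Samples added at indicated concentrations for 48 h. Viability read by MTT assay.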

For the compound `CC(C)/C=C/C[C@](C)(O[C@@H]1O[C@H](CO[C@@H]2O[C@@H](C)[C@H](O)[C@@H](O)[C@H]2O)[C@@H](O)[C@H](O)[C@H]1O)[C@H]1CC[C@]2(C)[C@@H]1[C@H](O)C[C@@H]1[C@@]3(C)C[C@@H](O)[C@H](O[C@@H]4O[C@H](CO)[C@@H](O)[C@H](O)[C@H]4O[C@@H]4O[C@H](CO)[C@@H](O)[C@H](O)[C@H]4O)C(C)(C)[C@@H]3CC[C@]12C`, the Activity result is listed as “Non-toxic”.
The entry for `C[C@@H]1O[C@@H](OC[C@H]2O[C@@H](O[C@@](C)(C/C=C/C(C)(C)O)[C@H]3CC[C@]4(C)[C@@H]3[C@H](O)C[C@@H]3[C@@]5(C)C[C@@H](O)[C@H](O[C@@H]6O[C@H](CO)[C@@H](O)[C@H](O)[C@H]6O)C(C)(C)[C@@H]5CC[C@]34C)[C@H](O)[C@@H](O)[C@@H]2O)[C@H](O)[C@H](O)[C@H]1O` is “Non-toxic”; for `CC(C)(/C=C/C[C@](C)(O[C@@H]1O[C@H](CO)[C@@H](O)[C@H](O)[C@H]1O)[C@H]1CC[C@]2(C)[C@@H]1[C@H](O)C[C@@H]1[C@@]3(C)C[C@@H](O)[C@H](O[C@@H]4O[C@H](CO)[C@@H](O)[C@H](O)[C@H]4O[C@@H]4O[C@H](CO)[C@@H](O)[C@H](O)[C@H]4O)C(C)(C)[C@@H]3CC[C@]12C)OO` it is “Non-toxic”.
Then `C[C@@H]1O[C@@H](OC[C@H]2O[C@@H](O[C@@](C)(C/C=C/C(C)(C)OO)[C@H]3CC[C@]4(C)[C@@H]3[C@H](O)C[C@@H]3[C@@]5(C)C[C@@H](O)[C@H](O[C@@H]6O[C@H](CO)[C@@H](O)[C@H](O)[C@H]6O[C@@H]6O[C@H](CO)[C@@H](O)[C@H](O)[C@H]6O)C(C)(C)[C@@H]5CC[C@]34C)[C@H](O)[C@@H](O)[C@@H]2O)[C@H](O)[C@H](O)[C@H]1O`, with “Non-toxic”.
Then `CC(C)(/C=C/C[C@](C)(O[C@@H]1O[C@H](CO[C@@H]2O[C@H](CO)[C@@H](O)[C@H](O)[C@H]2O)[C@@H](O)[C@H](O)[C@H]1O)[C@H]1CC[C@]2(C)[C@@H]1[C@H](O)C[C@@H]1[C@@]3(C)C[C@@H](O)[C@H](O)C(C)(C)[C@@H]3CC[C@]12C)OO`, with “Non-toxic”; and `C=C(C)C(=O)CC[C@](C)(O[C@@H]1O[C@H](CO[C@@H]2O[C@@H](C)[C@H](O)[C@@H](O)[C@H]2O)[C@@H](O)[C@H](O)[C@H]1O)[C@H]1CC[C@]2(C)[C@@H]1[C@H](O)C[C@@H]1[C@@]3(C)C[C@@H](O)[C@H](O[C@@H]4O[C@H](CO)[C@@H](O)[C@H](O)[C@H]4O[C@@H]4O[C@H](CO)[C@@H](O)[C@H](O)[C@H]4O)C(C)(C)[C@@H]3CC[C@]12C`, with “Non-toxic”.
On to `C=C(C)C(=O)CC[C@](C)(O[C@@H]1O[C@H](CO[C@@H]2O[C@H](CO)[C@@H](O)[C@H](O)[C@H]2O)[C@@H](O)[C@H](O)[C@H]1O)[C@H]1CC[C@]2(C)[C@@H]1[C@H](O)C[C@@H]1[C@@]3(C)C[C@@H](O)[C@H](O)C(C)(C)[C@@H]3CC[C@]12C`, for which the Activity entry is recorded as “Non-toxic”.
For the compound `CC(C)/C=C/C[C@](C)(O[C@@H]1O[C@H](CO[C@@H]2O[C@@H](C)[C@H](O)[C@@H](O)[C@H]2O)[C@@H](O)[C@H](O)[C@H]1O)[C@H]1CC[C@]2(C)[C@@H]1[C@H](O)C[C@@H]1[C@@]3(C)C[C@@H](O)[C@H](O[C@@H]4O[C@H](CO)[C@@H](O)[C@H](O)[C@H]4O)C(C)(C)[C@@H]3CC[C@]12C`, the Activity result is “Non-toxic”.
Then `C=C(C)C(=O)CC[C@](C)(O[C@@H]1O[C@H](CO[C@@H]2O[C@@H](C)[C@H](O)[C@@H](O)[C@H]2O)[C@@H](O)[C@H](O)[C@H]1O)[C@H]1CC[C@]2(C)[C@@H]1[C@H](O)C[C@@H]1[C@@]3(C)C[C@@H](O)[C@H](O)C(C)(C)[C@@H]3CC[C@]12C`, with “Non-toxic”.
Regarding `CC(C)/C=C/C[C@](C)(O[C@@H]1O[C@H](CO[C@@H]2O[C@@H](C)[C@H](O)[C@@H](O)[C@H]2O)[C@@H](O)[C@H](O)[C@H]1O)[C@H]1CC[C@]2(C)[C@@H]1[C@H](O)C[C@@H]1[C@@]3(C)CC[C@H](O[C@@H]4O[C@H](CO)[C@@H](O)[C@H](O)[C@H]4O[C@@H]4O[C@H](CO)[C@@H](O)[C@H](O)[C@H]4O)C(C)(C)[C@@H]3CC[C@]12C`, the Activity entry is on record as “Non-toxic”.
On to `CC(C)/C=C/C[C@](C)(O[C@@H]1O[C@H](CO[C@@H]2O[C@@H](C)[C@H](O)[C@@H](O)[C@H]2O)[C@@H](O)[C@H](O)[C@H]1O)[C@H]1CC[C@]2(C)[C@@H]1[C@H](O)C[C@@H]1[C@@]3(C)C[C@@H](O)[C@H](O)C(C)(C)[C@@H]3CC[C@]12C`, for which the Activity entry is “Non-toxic”.
